High-throughput results deposited in PubChem by The Scripps Research Institute Molecular Screening Center.
This is a sample that favours compounds with a hit; in the whole collection about 4.2% have one here.
TAAR1 agonist: agonists of human TAAR1; Q96RJ0; CHO RD-HGA16 TAAR1, Fluo-8 calcium fluorescence; vehicle wells 0%, saturating PEA agonist 100%; activation, % at 3 µM; 0.99% of 360,000 active;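 active = activation above the mean activation of all test compounds in the run plus 3 SD, cut at about 38% in these data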
Target sequence (Q96RJ0 whole entry, looked up): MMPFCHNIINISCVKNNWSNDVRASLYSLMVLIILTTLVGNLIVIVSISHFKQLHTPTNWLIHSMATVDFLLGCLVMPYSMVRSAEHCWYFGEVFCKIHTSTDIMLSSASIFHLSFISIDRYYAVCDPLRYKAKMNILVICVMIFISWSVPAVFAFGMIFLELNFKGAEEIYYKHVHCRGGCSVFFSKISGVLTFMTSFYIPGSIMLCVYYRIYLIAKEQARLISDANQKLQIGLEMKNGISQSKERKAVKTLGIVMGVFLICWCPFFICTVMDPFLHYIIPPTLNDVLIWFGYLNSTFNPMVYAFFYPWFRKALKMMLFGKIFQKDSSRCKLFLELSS
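Assay system: CHO-derived RD-HGA16 cells with stable Gα16 and human TAAR1; timing: 17-24 h seeding, 75 min 37 °C dye, 30 min RT; read-out: % activation from peak over basal fluorescence ratio, DMSO-to-PEA scaled; measured by: kinetic Fluo-8 calcium fluorescence; benchmarks: low control DMSO, high control PEA (EC100); doses: 3 µM single concentration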
TAAR1 antag: antagonists of human TAAR1; inhibition, % at 3 µM; Q96RJ0; AID 624466; 1.5% of 360,000 active; CHO RD-HGA16 TAAR1, Fluo-8 calcium fluorescence, antagonist;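 active = inhibition above a per-plate cutoff, the mean inhibition of test compounds on that plate plus 3 SD, cut at about 49% in these data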
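Test system: RD-HGA16 CHO cells with stable hTAAR1 and Gα16 / Probe or stimulus: EC80 β-phenethylamine stimulus / Times: seeding 17-24 h prior, 75-min 37 °C, 30-min RT dye loading / Detection: Fluo-8 calcium-sensitive fluorescence / Read-out basis: % inhibition scaled between DMSO and EC80 PEA controls / Repeats: singlicate, one well per test compound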
CHO parental Ca: counter-screen for OX1R antagonists: effect in parental CHO cells | inhibition, % at 5.6 µM | 0.63% of 330,000 active | parental CHO-K1, ATP-induced calcium, Fluo-8 fluorescence;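 active = inhibition above that plate's mean sample inhibition plus 3 SD, cut at about 26% in these data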
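material = parental CHO cells | also added = ATP as calcium-mobilizing challenge | dosing = single point at 5.6 µM | detection = intracellular calcium via Fluo-8 no-wash fluorescent dye | read-out = % inhibition | benchmarks = low control ATP plus DMSO, high control DMSO only | repeats = one well per compound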
OX1R antag-1: antagonists of human orexin 1 receptor; O43613; CHO/OX1R cells, Fluo-8 calcium fluorescence, orexin A; inhibition, % at 5 µM; 0.43% of 330,000 active;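 active = inhibition above its plate's threshold, mean inhibition of all tested compounds on the plate plus 3 SD, cut at about 37% in these data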
OX1R antag-2: antagonists of human orexin 1 receptor (OX1R). O43613. OX1R-expressing cells, FRET antagonist read-out. inhibition, % at 6.6 µM. 1.8% of 330,000 active. AID 485270; in the data active = inhibition mostly above about 38%, no sharp cut-off; inactive = mostly below about 40%
GalR3 antag: antagonists of human GalR3; HEK293 GalR3-CNG cAMP membrane potential fluorescence; galR3 body fused to GalR1 C-terminus; inhibition, % at 3 µM; O60755; 0.44% of 360,000 active;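 active = inhibition above the screen-wide average plus 3 SD, cut at about 13% in these data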;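 also: forskolin and galanin both at EC90 stimulate the cells; cAMP rise reported by CNG channel membrane potential dye signal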
Target sequence (O60755 1-299 limits assumed): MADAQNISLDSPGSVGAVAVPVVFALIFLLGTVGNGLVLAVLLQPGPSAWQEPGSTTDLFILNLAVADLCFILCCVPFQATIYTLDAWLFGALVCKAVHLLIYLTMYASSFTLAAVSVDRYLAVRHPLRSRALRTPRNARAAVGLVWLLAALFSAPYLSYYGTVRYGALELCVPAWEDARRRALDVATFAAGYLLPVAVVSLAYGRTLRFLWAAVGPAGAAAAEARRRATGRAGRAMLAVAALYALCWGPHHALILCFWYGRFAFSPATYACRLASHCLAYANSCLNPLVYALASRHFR
Each line names hits and unclear results; the compound was inactive in the other large screens; ! = not confirmed by another sample.

NS(=O)(=O)c1cccc(NC(=O)COC(=O)c2ccccc2C(=O)c2ccccc2)c1	none
CC1(C(=O)Nc2ccc3nc[nH]c3c2)CCN1C(=O)C1(c2ccccc2)CC1 (stereo unspecified)	none (no result: CHO parental Ca, OX1R antag-1, OX1R antag-2)
CCOCCn1c(CN(Cc2ccccc2)Cc2ccccc2)nc2c1c(=O)[nH]c(=O)n2C	none
NC(Cc1ccc(Cl)cc1)c1csc(Nc2ccc(C(F)(F)F)cn2)n1 (stereo unspecified)	TAAR1 agonist 45 (no result: CHO parental Ca, OX1R antag-1, OX1R antag-2)
Cc1ccc(C)c(N2CCN(C(=O)c3cc(S(=O)(=O)N4CCCC4)cn3C)CC2)c1	none (no result: GalR3 antag)
CCOC(=O)c1cc(=O)c2c([N+](=O)[O-])ccc(OC)c2o1	OX1R antag-2 69.8
Cc1cc2c(cc1S(=O)(=O)N1CCN(c3ccc(Cl)cc3)CC1)OCCN2C	none (no result: GalR3 antag)
OCCN=c1cc(-c2ccccc2)oc2ccc(Cl)cc12	OX1R antag-2 47.0 (no result: TAAR1 agonist, TAAR1 antag, GalR3 antag)
CC1CN(C(=O)COC(=O)c2cc([N+](=O)[O-])ccc2Cl)CC(C)O1 (stereo unspecified)	OX1R antag-2 41
COc1cc(/C=N/NC(=O)[C@H](Cc2c[nH]c3ccccc23)NC(=O)OCC(C)C)cc([N+](=O)[O-])c1O	none
Cc1ccc(/C=C2\SC(=S)N(CCC(=O)NNC(=O)c3cccnc3)C2=O)cc1	none
CCCNC(=O)CNC(=O)c1ccc(C#N)cc1	none
CCCNc1nc2nc3ccccn3c(=O)c2cc1C(=O)NCCN1CCOCC1	OX1R antag-2 52.5
Cc1cc2c(cc1S(=O)(=O)N1CCN(c3cccc(C)c3C)CC1)OCCN2C	CHO parental Ca 57.3 (no result: GalR3 antag)
COc1ccc(-c2ccc3c(c2)S(=O)(=O)c2cccc(C(=O)NC[C@@H]4CCCO4)c2C3=O)cc1OC	TAAR1 antag 57, OX1R antag-2 37
COc1cccc(/C=N/NC(=O)CSCC(=O)Nc2ccccc2)c1O	OX1R antag-2 59.0
Cc1nc(C)c(-c2ccc(SCC(=O)Nc3ccc(C)c(Cl)c3)nn2)s1	none
O=C(CCC(=O)N1CCOc2ccccc21)NC1CCN(Cc2ccccc2)CC1	none (no result: GalR3 antag)
O=C(NC1=NCCS1)c1ccc(-c2ccc(Cl)cc2)o1	OX1R antag-2 56.1
CCS(=O)(=O)c1ncc(Cl)c(C(=O)Nc2ccc(S(=O)(=O)N(C)c3ccccc3)cc2)n1	TAAR1 antag 56.2, CHO parental Ca 51.9, OX1R antag-1 51.1, OX1R antag-2 45.5
COc1cc(N=c2ssnc2Cl)cc(OC)c1OC	TAAR1 agonist 41.6
Cc1ccc(OCCOC(=O)c2cccc(S(=O)(=O)N3CC(C)OC(C)C3)c2)cc1 (stereo unspecified)	none
COc1cc(OC)c(-c2c3cc(O)c(=O)cc-3oc3cc(O)c(O)cc23)cc1OC	TAAR1 agonist 367, TAAR1 antag 71, CHO parental Ca 74, OX1R antag-1 105
CCCCNc1c(-c2ccc(-c3ccc(C(C)=O)cc3)c(OC)c2)nc2cc(C)ccn12	TAAR1 antag 55.6
CCc1oc2ccccc2c1C(=O)c1cc(Br)c(O)c(Br)c1	OX1R antag-2 75.6
O=C1NC(=S)/C(=C\c2ccc(-c3ccccc3Cl)o2)S1	TAAR1 antag 50
Cc1nn(-c2cccc([N+](=O)[O-])c2)c(N)c1-c1ccccc1	OX1R antag-2 41
CN=C1C([N+](=O)[O-])=CC=C2C1=NC1(CCCCC1)N2O	OX1R antag-2 49.6
O=C(Oc1ccc(Cl)c2cccnc12)N1CCOCC1	none
CN1CCN(S(=O)(=O)c2ccc(Br)c3nsnc23)CC1	OX1R antag-2 65
CCC(NC(=O)c1cc(COc2ccc(OC)cc2Cl)on1)c1ccncc1 (stereo unspecified)	none
CC1CC(C)(C)Nc2ccc(OC(=O)c3ccco3)cc21 (stereo unspecified)	OX1R antag-2 69.1
O=C(Nc1nccs1)C1CCCN(S(=O)(=O)c2cccc3cccnc23)C1 (stereo unspecified)	TAAR1 antag 50, OX1R antag-2 43
CN1CCN(C(=O)CN(c2cc(C(F)(F)F)ccc2Cl)S(C)(=O)=O)CC1	none
Cc1ccc(C(=O)O)cc1NC(=O)C1CCCN1S(=O)(=O)c1cccc2nsnc12 (stereo unspecified)	OX1R antag-2 52
COc1ccc(S(=O)(=O)N(C)C[C@H]2Oc3ncc(Br)cc3C(=O)N([C@@H](C)CO)C[C@@H]2C)cc1	none (no result: CHO parental Ca, OX1R antag-1, OX1R antag-2)
COc1ccc(C(=O)/C(=C\c2ccco2)N2C=CC=CC2=C(C#N)C#N)cc1	OX1R antag-2 66.2 (no result: TAAR1 agonist, TAAR1 antag, GalR3 antag)
CC(/C=N/NC(=O)c1cc(-c2ccc(C)o2)[nH]n1)=C\c1ccccc1	OX1R antag-2 59
O=C(OCCCN=C1NS(=O)(=O)c2ccccc21)c1ccc([N+](=O)[O-])cc1	OX1R antag-2 51
CC1=C(C)[N+](=O)C2(O)CCCCC2(C)N1[O-] (stereo unspecified)	none
COc1cc(/C=C2/SC(=O)NC2=O)ccc1OCc1ccccc1	OX1R antag-2 54
CCCNC(=O)C1CN(S(=O)(=O)c2ccc(C)cc2)c2ccccc2O1 (stereo unspecified)	none
COC(=O)C1=C(C)N(Cc2cccc(C(F)(F)F)c2)C(=NCc2ccc(C(F)(F)F)cc2)NC1c1ccc(Cl)cc1 (stereo unspecified)	none (no result: CHO parental Ca, OX1R antag-1, OX1R antag-2)
Cn1c(SCC2CCCO2)nnc1-c1cccc([N+](=O)[O-])c1 (stereo unspecified)	OX1R antag-2 49.8
COc1ccc(OC)c(-n2c(Cn3c(-c4ccccn4)nc4ccccc43)n[nH]c2=S)c1	OX1R antag-2 58.9
COc1ccc(C(=O)C[n+]2ccc(-c3nnc4n3CCCCC4)cc2)cc1	OX1R antag-2 44
C/C(CC(=O)C(F)(F)F)=N\NC(=O)/C(C#N)=C/N(C)C	none
CCN(Cc1ccc2c(c1)OCCO2)C(=O)CSc1nc(C)nc2sc(C)c(C)c12	TAAR1 antag 59.5
Cc1ccc(S(=O)(=O)NCCCCCC(=O)NCCc2ccccc2)cc1	none
Oc1ccc(/C=N/NC(=S)NCc2ccco2)cc1	none
CCCC(=O)N1CCCC(c2cc(C(=O)Nc3ccc4c(c3)OCO4)no2)C1 (stereo unspecified)	none (no result: CHO parental Ca, OX1R antag-1, OX1R antag-2)
COc1ccc(OC)c(C(c2nnnn2Cc2ccccc2)N2CCC(C(N)=O)CC2)c1 (stereo unspecified)	none
COc1cccc(C(=O)NCCn2ccc3ccccc32)c1	none (no result: GalR3 antag)
C/C(Cn1cnc([N+](=O)[O-])n1)=N\NC(=O)c1ccccc1	none
CCN(CC(=O)NC(C)(C)C)C(=O)c1ccc2c(c1)S(=O)(=O)c1ccccc1C2=O	OX1R antag-2 56.3
Cc1c(-c2nc(N)nc(Nc3ccccc3F)n2)oc2ccccc12	OX1R antag-2 38.8
Cc1cccc(-n2ncc3c2CCCC3NC(=O)Cn2cccn2)c1C (stereo unspecified)	none
CCCCNC(=O)CSc1nc2c(sc(=S)n2-c2cc(Cl)ccc2OC)c(=O)[nH]1	none
Cc1ccc(C(=O)Nc2ccncc2)cc1[N+](=O)[O-]	none
Cc1ccc(S(=O)(=O)Nc2ccc3cn[nH]c3c2)c(C)c1	none
CC(C)n1cc(CN2CCCC(C(=O)Nc3cccc(-c4cc5ccccc5[nH]4)c3)C2)cn1 (stereo unspecified)	TAAR1 agonist 40
CCCCNC(=O)COC(=O)CNC(=O)c1cc(Cl)cc([N+](=O)[O-])c1	OX1R antag-2 77
NC(=O)CN1CCN(CCN2C(=O)c3cccc4cccc(c34)C2=O)CC1	OX1R antag-2 41.6
COc1ccc(C(=O)/C=C/Nc2ccc(S(=O)(=O)Nc3nc(C)cc(C)n3)cc2)c(OC)c1	none
